Reference: ChEMBL document CHEMBL1143827, “In vitro activity of 2,4-diamino-6-[2-(phosphonomethoxy)ethoxy]-pyrimidine against multidrug-resistant hepatitis B virus mutants” (Antimicrob Agents Chemother, 2007)

Legend:
Hepatitis B virus [1] = assay: Fold resistance, ratio of lamivudine-resistant HBV with reverse transcriptase L180M/A181V mutant to wild-type HBV genotype E; assay type: functional
In short: (§1)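 Each mutant and its corresponding wild-type strain were transfected into Huh7 cells and treated in parallel with the same drug concentration range, with HBV DNA read by Southern blot. Fold resistance = mutant EC50 / corresponding wild-type EC50. Uses means of at least three independent experiments, each in triplicate.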

Hepatitis B virus [2] = assay: Antiviral activity against entecavir-resistant HBV with reverse transcriptase L180M/S202G/M204V mutant; assay type: functional, organism-based
In short: (§2)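 Huh7 cells transiently transfected with plasmids carrying 1.1 genome units of mutant or wild-type HBV under the chicken beta-actin promoter. Drug range was 0 to 100 μM for PMEO-DAPym, lamivudine, adefovir and tenofovir. Intracellular HBV DNA was purified and analysed by Southern blot to give EC50. Values are means of at least three independent experiments, each run in triplicate.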

Hepatitis B virus [3] = assay: Fold resistance, ratio of lamivudine -adenofir-resistant with HBV reverse transcriptase V173L/L180M/A181V/M204V/N236T mutant to wild-type HBV genotype E; assay type: functional; in short: as §1
Hepatitis B virus [4] = assay: Antiviral activity against adenofir-resistant HBV with reverse transcriptase N236T mutant assessed as inhibition of replication; assay type: functional, organism-based; in short: as §2
Hepatitis B virus [5] = assay: Antiviral activity against wild type HBV genotype H assessed as inhibition of replication; assay type: functional, organism-based
In short: (§3)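 Huh7 hepatoma cells were transiently transfected with plasmids carrying 1.1 genome units of wild-type HBV under a chicken beta-actin promoter, then treated with drug across a range starting at 0 μM (up to 100 μM for some drugs). Intracellular HBV DNA was purified and analysed by Southern blot to derive EC50. Values are means of at least three independent experiments, each run in triplicate.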

Hepatitis B virus [6] = assay: Fold resistance, ratio of Lamivudine -adenofir-resistant with HBV reverse transcriptase V173L/L180M/A181V/N236T mutant to wildtype HBV genotype E; assay type: functional; in short: as §1
Hepatitis B virus [7] = assay: Fold resistance, ratio of Lamivudine -adenofir-resistant HBV with reverse transcriptase V173L/L180M/A181V mutant to wildtype HBV genotype E; assay type: functional; in short: as §1
[8] = Effect on cell viability in human Huh7 cells; assay type: cell-based, Huh-7
In short: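 Huh7 cells were exposed to drug, and viability was read as neutral red dye uptake. CC50 is the concentration that cut uptake by 50%, given as mean ± SD of three independent experiments run in quadruplicate.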

Hepatitis B virus [9] = assay: Fold resistance, ratio of Lamivudine -adenofir-resistant with HBV reverse transcriptase V173L/L180M/A181V/M204V mutant to wildtype HBV genotype E; assay type: functional; in short: as §1
Hepatitis B virus [10] = assay: Inhibition of wild type HBV replication in Huh7 cells; assay type: functional, organism-based; settings: Huh-7; in short: as §3
Hepatitis B virus [11] = assay: Antiviral activity against Lamivudine -adenofir-resistant HBV with reverse transcriptase V173L/L180M/A181V/M204V/N236T mutant; assay type: functional, organism-based; in short: as §2
Hepatitis B virus [12] = assay: Fold resistance, ratio of EC50 for lamivudine-resistant HBV with reverse transcriptase L180M/M204V mutant to EC50 for wild-type HBV; assay type: functional; in short: as §1
Hepatitis B virus [13] = assay: Fold resistance, ratio of EC50 for lamivudine-adefovir-resistant HBV with reverse transcriptase L180M/M204V/N236T mutant to EC50 for wild-type HBV; assay type: functional; in short: as §1
Hepatitis B virus [14] = assay: Antiviral activity against lamivudine-adenofir-resistant HBV with reverse transcriptase V173L/L180M/A181V/N236T mutant; assay type: functional, organism-based; in short: as §2
Hepatitis B virus [15] = assay: Fold resistance, ratio of entecavir-resistant HBV with reverse transcriptase L180M/S202G/M204V mutant to wild-type HBV genotype H; assay type: functional; in short: as §1
Hepatitis B virus [16] = assay: Antiviral activity against lamivudine-resistant HBV with reverse transcriptase L180M/M204V mutant assessed as inhibition of replication; assay type: functional, organism-based; in short: as §2
Hepatitis B virus [17] = assay: Fold resistance, ratio of lamivudine-resistant HBV with reverse transcriptase L180M/M204V mutant to wild-type HBV genotype E; assay type: functional; in short: as §1
Hepatitis B virus [18] = assay: Antiviral activity against lamivudine-adefovir-resistant HBV with reverse transcriptase L180M/M204V/N236T mutant assessed as inhibition of replication; assay type: functional, organism-based; in short: as §2
Hepatitis B virus [19] = assay: Fold resistance, ratio of lamivudine-resistant HBV with reverse transcriptase V173L/L180/M204V mutant to wild-type HBV genotype H; assay type: functional; in short: as §1
Hepatitis B virus [20] = assay: Antiviral activity against wild type HBV assessed as inhibition of replication; assay type: functional, organism-based; in short: as §3
Hepatitis B virus [21] = assay: Antiviral activity against lamivudine-resistant HBV with reverse transcriptase L180M/M204V mutant; assay type: functional, organism-based; in short: as §2
Hepatitis B virus [22] = assay: Antiviral activity against Lamivudine -adenofir-resistant HBV with reverse transcriptase V173L/L180M/A181V/M204V mutant; assay type: functional, organism-based; in short: as §2
Hepatitis B virus [23] = assay: Fold resistance, ratio of EC50 for adenofir-resistant HBV with reverse transcriptase N236T mutant to EC50 for wild-type HBV; assay type: functional; in short: as §1
Hepatitis B virus [24] = assay: Antiviral activity against lamivudine-resistant HBV with reverse transcriptase L180M/A181V mutant; assay type: functional, organism-based; in short: as §2
Hepatitis B virus [25] = assay: Antiviral activity against lamivudine-resistant HBV with reverse transcriptase V173L/L180/M204V mutant; assay type: functional, organism-based; in short: as §2
Hepatitis B virus [26] = assay: Antiviral activity against wild type HBV genotype E assessed as inhibition of replication; assay type: functional, organism-based; in short: as §3
Hepatitis B virus [27] = assay: Antiviral activity against lamivudine-adenofir-resistant HBV with reverse transcriptase V173L/L180M/A181V mutant; assay type: functional, organism-based; in short: as §2

Nc1cc(OCCOCP(=O)(O)O)nc(N)n1
Ratio EC50 (Hepatitis B virus [1]): 4.8
EC50 (Hepatitis B virus [2]): 4.5 µM
Ratio EC50 (Hepatitis B virus [3]): 2.1
EC50 (Hepatitis B virus [4]): 4.5 µM
EC50 (Hepatitis B virus [5]): 4.4 µM
Ratio EC50 (Hepatitis B virus [6]): 5.1
Ratio EC50 (Hepatitis B virus [7]): 4.3
CC50 [8]: > 1000 µM
Ratio EC50 (Hepatitis B virus [9]): 3.2
EC50 (Hepatitis B virus [10]): 4.9 µM
EC50 (Hepatitis B virus [11]): 12 µM
Ratio EC50 (Hepatitis B virus [12]): 1.2
Ratio EC50 (Hepatitis B virus [13]): 1.4
EC50 (Hepatitis B virus [14]): 29 µM
Ratio EC50 (Hepatitis B virus [15]): 1
EC50 (Hepatitis B virus [16]): 4.7 µM
Ratio EC50 (Hepatitis B virus [17]): 0.9
EC50 (Hepatitis B virus [18]): 5.7 µM
Ratio EC50 (Hepatitis B virus [19]): 0.9
EC50 (Hepatitis B virus [20]): 4 µM
EC50 (Hepatitis B virus [21]): 5.3 µM
EC50 (Hepatitis B virus [22]): 18 µM
Ratio EC50 (Hepatitis B virus [23]): 1.1
EC50 (Hepatitis B virus [24]): 27 µM
EC50 (Hepatitis B virus [25]): 4.1 µM
EC50 (Hepatitis B virus [26]): 5.6 µM
EC50 (Hepatitis B virus [27]): 24 µM

CC(C)(C)C(=O)OCOP(=O)(COCCn1cnc2c(N)ncnc21)OCOC(=O)C(C)(C)C [ADEFOVIR DIPIVOXIL]
Ratio EC50 (Hepatitis B virus [1]): 2.7
EC50 (Hepatitis B virus [2]): 15 µM
Ratio EC50 (Hepatitis B virus [3]): 7.7
EC50 (Hepatitis B virus [4]): 50.3 µM
EC50 (Hepatitis B virus [5]): 13.6 µM
Ratio EC50 (Hepatitis B virus [6]): >10
Ratio EC50 (Hepatitis B virus [7]): 4.8
CC50 [8]: 365 µM
Ratio EC50 (Hepatitis B virus [9]): 4
EC50 (Hepatitis B virus [10]): 13 µM
EC50 (Hepatitis B virus [11]): 77 µM
Ratio EC50 (Hepatitis B virus [12]): 0.98
Ratio EC50 (Hepatitis B virus [13]): 6.3
EC50 (Hepatitis B virus [14]): > 100 µM
Ratio EC50 (Hepatitis B virus [15]): 1.1
EC50 (Hepatitis B virus [16]): 15.5 µM
Ratio EC50 (Hepatitis B virus [17]): 1.5
EC50 (Hepatitis B virus [18]): 100 µM
Ratio EC50 (Hepatitis B virus [19]): 0.7
EC50 (Hepatitis B virus [20]): 15.8 µM
EC50 (Hepatitis B virus [21]): 15 µM
EC50 (Hepatitis B virus [22]): 40 µM
Ratio EC50 (Hepatitis B virus [23]): 3.2
EC50 (Hepatitis B virus [24]): 27 µM
EC50 (Hepatitis B virus [25]): 9.8 µM
EC50 (Hepatitis B virus [26]): 10 µM
EC50 (Hepatitis B virus [27]): 48 µM

C=C1[C@H](CO)[C@@H](O)C[C@@H]1n1cnc2c(=O)[nH]c(N)nc21.O [ENTECAVIR]
Ratio EC50 (Hepatitis B virus [1]): 28
EC50 (Hepatitis B virus [2]): 18 µM
Ratio EC50 (Hepatitis B virus [3]): 461
EC50 (Hepatitis B virus [4]): 0.7 µM
EC50 (Hepatitis B virus [5]): 0.09 µM
Ratio EC50 (Hepatitis B virus [6]): 9
Ratio EC50 (Hepatitis B virus [7]): 50
CC50 [8]: 125 µM
Ratio EC50 (Hepatitis B virus [9]): >=800
EC50 (Hepatitis B virus [10]): 0.3 µM
EC50 (Hepatitis B virus [11]): 25.4 µM
Ratio EC50 (Hepatitis B virus [12]): 6.25
Ratio EC50 (Hepatitis B virus [13]): 6.25
EC50 (Hepatitis B virus [14]): 0.5 µM
Ratio EC50 (Hepatitis B virus [15]): 210
EC50 (Hepatitis B virus [16]): 5 µM
Ratio EC50 (Hepatitis B virus [17]): 175
EC50 (Hepatitis B virus [18]): 5 µM
Ratio EC50 (Hepatitis B virus [19]): 43
EC50 (Hepatitis B virus [20]): 0.8 µM
EC50 (Hepatitis B virus [21]): 10.5 µM
EC50 (Hepatitis B virus [22]): ≥ 50 µM
Ratio EC50 (Hepatitis B virus [23]): 0.88
EC50 (Hepatitis B virus [24]): 1.5 µM
EC50 (Hepatitis B virus [25]): 3.7 µM
EC50 (Hepatitis B virus [26]): 0.06 µM
EC50 (Hepatitis B virus [27]): 2.75 µM

Nc1ccn([C@@H]2CS[C@H](CO)O2)c(=O)n1 [LAMIVUDINE]
Ratio EC50 (Hepatitis B virus [1]): 800
EC50 (Hepatitis B virus [2]): > 100 µM
Ratio EC50 (Hepatitis B virus [3]): >1000
EC50 (Hepatitis B virus [4]): 2.65 µM
EC50 (Hepatitis B virus [5]): 0.64 µM
Ratio EC50 (Hepatitis B virus [6]): >1000
Ratio EC50 (Hepatitis B virus [7]): 1000
CC50 [8]: > 1000 µM
Ratio EC50 (Hepatitis B virus [9]): >1000
EC50 (Hepatitis B virus [10]): 1 µM
EC50 (Hepatitis B virus [11]): > 100 µM
Ratio EC50 (Hepatitis B virus [12]): >40
Ratio EC50 (Hepatitis B virus [13]): >40
EC50 (Hepatitis B virus [14]): > 100 µM
Ratio EC50 (Hepatitis B virus [15]): >156
EC50 (Hepatitis B virus [16]): > 100 µM
Ratio EC50 (Hepatitis B virus [17]): >1000
EC50 (Hepatitis B virus [18]): > 100 µM
Ratio EC50 (Hepatitis B virus [19]): >156
EC50 (Hepatitis B virus [20]): 2.48 µM
EC50 (Hepatitis B virus [21]): > 100 µM
EC50 (Hepatitis B virus [22]): > 100 µM
Ratio EC50 (Hepatitis B virus [23]): 1.06
EC50 (Hepatitis B virus [24]): 80 µM
EC50 (Hepatitis B virus [25]): > 100 µM
EC50 (Hepatitis B virus [26]): 0.1 µM
EC50 (Hepatitis B virus [27]): 100 µM

C[C@H](Cn1cnc2c(N)ncnc21)OCP(=O)(O)O [TENOFOVIR ANHYDROUS]
Ratio EC50 (Hepatitis B virus [1]): 1.4
EC50 (Hepatitis B virus [2]): 27 µM
Ratio EC50 (Hepatitis B virus [3]): 1.8
EC50 (Hepatitis B virus [4]): 46 µM
EC50 (Hepatitis B virus [5]): 13.6 µM
Ratio EC50 (Hepatitis B virus [6]): 1.1
Ratio EC50 (Hepatitis B virus [7]): 1.6
CC50 [8]: > 1000 µM
Ratio EC50 (Hepatitis B virus [9]): 1.8
EC50 (Hepatitis B virus [10]): 16 µM
EC50 (Hepatitis B virus [11]): 46 µM
Ratio EC50 (Hepatitis B virus [12]): 3.4
Ratio EC50 (Hepatitis B virus [13]): 4.4
EC50 (Hepatitis B virus [14]): 28 µM
Ratio EC50 (Hepatitis B virus [15]): 2
EC50 (Hepatitis B virus [16]): 35.2 µM
Ratio EC50 (Hepatitis B virus [17]): 1.1
EC50 (Hepatitis B virus [18]): 45.5 µM
Ratio EC50 (Hepatitis B virus [19]): 1.2
EC50 (Hepatitis B virus [20]): 10.3 µM
EC50 (Hepatitis B virus [21]): 27 µM
EC50 (Hepatitis B virus [22]): 45 µM
Ratio EC50 (Hepatitis B virus [23]): 4.5
EC50 (Hepatitis B virus [24]): 36 µM
EC50 (Hepatitis B virus [25]): 16 µM
EC50 (Hepatitis B virus [26]): 25 µM
EC50 (Hepatitis B virus [27]): 42 µM
